Laboratory results published in ChEMBL document CHEMBL1137365, “1,4,5,6-tetrahydropyrrolo[3,4-c]pyrazoles: identification of a potent Aurora kinase inhibitor with a favorable antitumor kinase inhibition profile” (J Med Chem, 2006).
The source made the active and inactive calls. No cut-off for these calls is given here.

Assays:
HCT-116 [1] = assay: Cell cycle arrest in HCT116 cells by accumulation at G2/M phase; format: functional, cell-based; details: Homo sapiens
Aurora kinase A = biological target: T1, Aurora kinase A (Homo sapiens, UniProt O14965); assay: Inhibition of Aurora A kinase
T1 sequence (O14965 whole entry): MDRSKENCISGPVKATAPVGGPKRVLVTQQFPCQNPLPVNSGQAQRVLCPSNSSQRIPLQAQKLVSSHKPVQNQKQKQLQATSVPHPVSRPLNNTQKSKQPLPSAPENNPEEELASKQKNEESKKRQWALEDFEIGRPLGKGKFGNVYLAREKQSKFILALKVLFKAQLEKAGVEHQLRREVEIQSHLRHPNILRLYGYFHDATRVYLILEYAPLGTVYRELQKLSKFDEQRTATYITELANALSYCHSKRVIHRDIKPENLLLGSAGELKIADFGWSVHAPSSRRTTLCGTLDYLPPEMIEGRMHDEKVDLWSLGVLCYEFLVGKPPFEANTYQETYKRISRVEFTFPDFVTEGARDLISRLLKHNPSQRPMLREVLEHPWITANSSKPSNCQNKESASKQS

HCT-116 [2] = assay: Antiproliferative activity against HCT116 cells; format: functional, cell-based; details: Homo sapiens
Procedure, shortened: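 HCT-116 human colon carcinoma cells; proliferation IC50 taken from dose-response curves, reported as the mean of at least three independent determinations.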

Aurora kinase B = Aurora kinase B (Homo sapiens, UniProt Q96GD4); assay: Inhibition of Aurora B kinase
Chain of Aurora kinase B (Q96GD4 whole entry): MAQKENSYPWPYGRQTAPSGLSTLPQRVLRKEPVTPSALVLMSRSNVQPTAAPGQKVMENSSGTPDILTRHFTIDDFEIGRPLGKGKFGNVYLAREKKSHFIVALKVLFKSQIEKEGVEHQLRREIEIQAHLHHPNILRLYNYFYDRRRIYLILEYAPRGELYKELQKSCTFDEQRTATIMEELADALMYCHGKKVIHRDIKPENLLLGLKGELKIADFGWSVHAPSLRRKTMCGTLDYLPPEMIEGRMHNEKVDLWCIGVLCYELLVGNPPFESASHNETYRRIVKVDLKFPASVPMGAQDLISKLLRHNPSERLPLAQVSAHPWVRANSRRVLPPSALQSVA
Procedure, shortened: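 Biochemical Aurora-B kinase inhibition; IC50 reported as the mean of at least three individual determinations.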

[3] = Aqueous solubility at pH 5.5; format: physicochemical
Procedure, shortened: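 Aqueous solubility measured on the hydrochloride salt at pH 5.5.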

HCT-116 [4] = assay: Inhibition of histone h3 phosphorylation in HCT116 cells by Western blot analysis; format: functional, cell-based; details: Homo sapiens
Procedure, shortened: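 HCT-116 cells probed by Western blot for histone H3 phosphorylated at serine 10. α-Tubulin antibody used as the loading control.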

HL-60 [5] = assay: Antitumor activity against HL60 cells xenografted in SCID mouse at 7.5 to 30 mg/kg, iv after 5 days; format: functional; details: dose mg/kg 7.5-30
Procedure, shortened: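 SCID mice carrying HL-60 human tumor xenografts. Dosed iv twice daily for 5 days (bid × 5) at 7.5 to 30 mg/kg. Tumor growth inhibition followed over time.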

HeLa = assay: Antiproliferative activity against HeLa cells; format: functional, cell-based; details: Homo sapiens
A2780 = assay: Antiproliferative activity against A2780 cells; format: functional, cell-based; details: Homo sapiens
HL-60 [6] = assay: Body weight loss of SCID mouse xenografted with HL60 cells at 30 mg/kg, iv after 5 days; format: functional
MCF7 = assay: Antiproliferative activity against MCF7 cells; format: functional, cell-based; details: Homo sapiens
Procedure, shortened: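 IC50 taken from dose-response curves of cell proliferation; each reported value is the mean of three or more independent curves.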

[7] = biological target: Vascular endothelial growth factor receptor 3 (Homo sapiens, UniProt P35916); assay: Inhibition of VEGFR3
Chain of Vascular endothelial growth factor receptor 3 (P35916 whole entry): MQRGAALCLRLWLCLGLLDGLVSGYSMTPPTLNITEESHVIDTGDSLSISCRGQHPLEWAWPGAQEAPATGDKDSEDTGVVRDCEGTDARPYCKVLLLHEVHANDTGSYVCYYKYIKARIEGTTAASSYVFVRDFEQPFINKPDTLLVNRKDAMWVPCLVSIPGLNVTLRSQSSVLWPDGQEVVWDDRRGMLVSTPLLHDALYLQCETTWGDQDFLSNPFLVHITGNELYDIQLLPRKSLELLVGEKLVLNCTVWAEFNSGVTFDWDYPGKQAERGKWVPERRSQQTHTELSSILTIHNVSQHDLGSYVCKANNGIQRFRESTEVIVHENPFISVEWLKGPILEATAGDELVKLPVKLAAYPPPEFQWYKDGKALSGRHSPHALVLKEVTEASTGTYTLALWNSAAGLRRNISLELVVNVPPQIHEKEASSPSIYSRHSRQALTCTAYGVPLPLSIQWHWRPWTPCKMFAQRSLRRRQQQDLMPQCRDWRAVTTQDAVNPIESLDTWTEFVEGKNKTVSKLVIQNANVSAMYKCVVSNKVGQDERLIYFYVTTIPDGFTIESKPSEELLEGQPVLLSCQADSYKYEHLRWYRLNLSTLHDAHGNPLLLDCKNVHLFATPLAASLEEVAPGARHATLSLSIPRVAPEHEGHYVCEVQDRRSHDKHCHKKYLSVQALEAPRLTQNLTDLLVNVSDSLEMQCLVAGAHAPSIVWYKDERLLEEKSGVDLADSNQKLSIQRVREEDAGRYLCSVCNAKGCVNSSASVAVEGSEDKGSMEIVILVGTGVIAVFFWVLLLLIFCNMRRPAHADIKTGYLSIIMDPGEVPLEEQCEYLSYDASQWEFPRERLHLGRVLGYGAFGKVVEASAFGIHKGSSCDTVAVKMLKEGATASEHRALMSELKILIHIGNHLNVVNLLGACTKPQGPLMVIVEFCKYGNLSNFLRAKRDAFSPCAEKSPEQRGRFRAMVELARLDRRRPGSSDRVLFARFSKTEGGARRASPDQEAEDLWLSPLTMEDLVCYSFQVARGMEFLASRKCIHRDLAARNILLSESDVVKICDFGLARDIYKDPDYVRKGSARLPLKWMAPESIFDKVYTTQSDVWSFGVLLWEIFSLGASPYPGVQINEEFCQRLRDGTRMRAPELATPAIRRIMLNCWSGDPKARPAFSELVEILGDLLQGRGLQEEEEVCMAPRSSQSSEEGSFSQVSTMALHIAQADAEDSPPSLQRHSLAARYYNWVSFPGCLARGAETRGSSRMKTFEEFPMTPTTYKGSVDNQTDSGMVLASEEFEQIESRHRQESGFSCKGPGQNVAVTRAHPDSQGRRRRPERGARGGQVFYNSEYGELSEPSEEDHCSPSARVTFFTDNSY

Aurora kinase C = biological target: T2, Aurora kinase C (Homo sapiens, UniProt Q9UQB9); assay: Inhibition of Aurora C kinase
T2 sequence (Q9UQB9 whole entry): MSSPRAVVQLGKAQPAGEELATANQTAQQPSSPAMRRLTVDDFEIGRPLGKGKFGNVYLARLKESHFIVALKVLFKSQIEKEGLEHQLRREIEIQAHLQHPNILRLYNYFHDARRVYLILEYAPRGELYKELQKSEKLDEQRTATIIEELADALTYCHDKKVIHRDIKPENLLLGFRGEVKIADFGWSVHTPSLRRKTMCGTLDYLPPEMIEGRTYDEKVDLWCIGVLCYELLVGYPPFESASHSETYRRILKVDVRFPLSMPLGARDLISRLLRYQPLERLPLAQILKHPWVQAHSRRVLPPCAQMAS

[8] = AUC in CD1 mouse at 10 mg/kg, iv; format: ADME, organism-based; set-up: dose 10 mg/kg, route intravenous; details: plasma
Procedure, shortened: (§1)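 Plasma levels followed up to 6 h post-dose. Parameters estimated individually for three mice (M1–M3) and reported as mean and SD.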

[9] = biological target: T3, 3-phosphoinositide-dependent protein kinase 1 (Homo sapiens, UniProt O15530); assay: Inhibition of PDK1
T3 sequence (O15530 whole entry): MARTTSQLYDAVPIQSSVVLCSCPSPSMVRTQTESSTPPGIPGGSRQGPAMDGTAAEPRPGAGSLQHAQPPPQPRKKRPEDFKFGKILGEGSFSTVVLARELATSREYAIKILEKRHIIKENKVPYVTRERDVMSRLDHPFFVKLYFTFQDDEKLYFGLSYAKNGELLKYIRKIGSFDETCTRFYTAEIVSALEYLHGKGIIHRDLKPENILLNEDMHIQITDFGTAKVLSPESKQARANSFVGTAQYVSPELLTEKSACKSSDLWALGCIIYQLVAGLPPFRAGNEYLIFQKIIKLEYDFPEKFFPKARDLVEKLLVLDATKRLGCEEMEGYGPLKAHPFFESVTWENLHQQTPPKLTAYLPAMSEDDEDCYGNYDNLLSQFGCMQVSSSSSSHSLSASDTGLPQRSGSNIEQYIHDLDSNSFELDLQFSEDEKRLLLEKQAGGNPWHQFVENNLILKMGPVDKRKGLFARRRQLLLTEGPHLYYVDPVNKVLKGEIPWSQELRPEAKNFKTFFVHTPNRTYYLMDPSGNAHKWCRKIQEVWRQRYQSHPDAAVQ

[10] = Terminal half life in CD1 mouse at 10 mg/kg, iv; format: ADME, organism-based; set-up: dose 10 mg/kg, route intravenous; details: in vivo, read-out: beta t1/2 (converted); procedure, shortened: as §1
[11] = biological target: T4, Serine/threonine-protein kinase SULU (Caenorhabditis elegans, UniProt P46549); assay: Inhibition of SULU
T4 sequence (P46549 whole entry): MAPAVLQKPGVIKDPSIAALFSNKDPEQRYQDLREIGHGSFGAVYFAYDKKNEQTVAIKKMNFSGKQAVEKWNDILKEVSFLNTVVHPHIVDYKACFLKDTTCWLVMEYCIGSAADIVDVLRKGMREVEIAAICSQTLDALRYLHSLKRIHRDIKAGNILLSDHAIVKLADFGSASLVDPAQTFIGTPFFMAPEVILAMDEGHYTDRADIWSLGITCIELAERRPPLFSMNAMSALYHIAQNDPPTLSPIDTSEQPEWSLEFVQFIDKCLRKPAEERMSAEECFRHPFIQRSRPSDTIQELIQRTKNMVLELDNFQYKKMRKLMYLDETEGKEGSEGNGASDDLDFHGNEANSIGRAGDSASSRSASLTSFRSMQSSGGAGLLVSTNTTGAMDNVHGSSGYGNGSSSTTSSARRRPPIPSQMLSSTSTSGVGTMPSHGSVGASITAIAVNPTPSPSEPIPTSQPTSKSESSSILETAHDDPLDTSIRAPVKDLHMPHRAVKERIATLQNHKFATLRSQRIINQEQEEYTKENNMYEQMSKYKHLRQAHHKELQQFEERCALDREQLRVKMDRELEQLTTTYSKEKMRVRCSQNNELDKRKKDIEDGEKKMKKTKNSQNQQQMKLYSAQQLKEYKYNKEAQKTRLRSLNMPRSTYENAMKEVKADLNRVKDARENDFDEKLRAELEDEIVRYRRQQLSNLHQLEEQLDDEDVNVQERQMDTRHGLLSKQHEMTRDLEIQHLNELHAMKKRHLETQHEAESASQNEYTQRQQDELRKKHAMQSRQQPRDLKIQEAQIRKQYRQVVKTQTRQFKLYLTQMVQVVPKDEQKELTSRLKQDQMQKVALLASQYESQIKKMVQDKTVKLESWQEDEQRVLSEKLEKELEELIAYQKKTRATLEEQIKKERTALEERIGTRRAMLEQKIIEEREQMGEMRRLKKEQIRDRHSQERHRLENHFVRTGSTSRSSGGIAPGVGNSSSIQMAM

[12] = Cmax in CD1 mouse at 10 mg/kg, iv; format: ADME, organism-based; set-up: dose 10 mg/kg, route intravenous; details: in vivo; procedure, shortened: as §1
[13] = biological target: T5, Tyrosine-protein kinase ZAP-70 (Homo sapiens, UniProt P43403); assay: Inhibition of ZAP70
T5 sequence (P43403 whole entry): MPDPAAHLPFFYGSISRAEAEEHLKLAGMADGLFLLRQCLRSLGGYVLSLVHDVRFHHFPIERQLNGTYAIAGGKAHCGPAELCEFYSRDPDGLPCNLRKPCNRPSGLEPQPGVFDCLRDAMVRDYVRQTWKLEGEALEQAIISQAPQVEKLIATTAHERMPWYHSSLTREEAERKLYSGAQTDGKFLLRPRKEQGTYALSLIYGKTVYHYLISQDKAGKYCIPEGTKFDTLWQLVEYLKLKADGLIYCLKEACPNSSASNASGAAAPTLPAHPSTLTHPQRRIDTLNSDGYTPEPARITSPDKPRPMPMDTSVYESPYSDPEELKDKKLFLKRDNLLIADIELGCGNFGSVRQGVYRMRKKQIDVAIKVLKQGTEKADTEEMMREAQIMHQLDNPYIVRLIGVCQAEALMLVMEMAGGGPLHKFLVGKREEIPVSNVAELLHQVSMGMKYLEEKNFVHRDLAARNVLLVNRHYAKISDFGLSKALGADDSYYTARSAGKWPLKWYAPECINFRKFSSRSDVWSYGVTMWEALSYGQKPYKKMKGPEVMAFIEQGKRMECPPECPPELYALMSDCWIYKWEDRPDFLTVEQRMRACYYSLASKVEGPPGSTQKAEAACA

[14] = Clearance in CD1 mouse at 10 mg/kg, iv; format: ADME, organism-based; set-up: dose 10 mg/kg, route intravenous; details: in vivo; procedure, shortened: as §1
[15] = biological target: T6, Inhibitor of nuclear factor kappa-B kinase subunit beta (Homo sapiens, UniProt O14920); assay: Inhibition of IKK2
T6 sequence (O14920 whole entry): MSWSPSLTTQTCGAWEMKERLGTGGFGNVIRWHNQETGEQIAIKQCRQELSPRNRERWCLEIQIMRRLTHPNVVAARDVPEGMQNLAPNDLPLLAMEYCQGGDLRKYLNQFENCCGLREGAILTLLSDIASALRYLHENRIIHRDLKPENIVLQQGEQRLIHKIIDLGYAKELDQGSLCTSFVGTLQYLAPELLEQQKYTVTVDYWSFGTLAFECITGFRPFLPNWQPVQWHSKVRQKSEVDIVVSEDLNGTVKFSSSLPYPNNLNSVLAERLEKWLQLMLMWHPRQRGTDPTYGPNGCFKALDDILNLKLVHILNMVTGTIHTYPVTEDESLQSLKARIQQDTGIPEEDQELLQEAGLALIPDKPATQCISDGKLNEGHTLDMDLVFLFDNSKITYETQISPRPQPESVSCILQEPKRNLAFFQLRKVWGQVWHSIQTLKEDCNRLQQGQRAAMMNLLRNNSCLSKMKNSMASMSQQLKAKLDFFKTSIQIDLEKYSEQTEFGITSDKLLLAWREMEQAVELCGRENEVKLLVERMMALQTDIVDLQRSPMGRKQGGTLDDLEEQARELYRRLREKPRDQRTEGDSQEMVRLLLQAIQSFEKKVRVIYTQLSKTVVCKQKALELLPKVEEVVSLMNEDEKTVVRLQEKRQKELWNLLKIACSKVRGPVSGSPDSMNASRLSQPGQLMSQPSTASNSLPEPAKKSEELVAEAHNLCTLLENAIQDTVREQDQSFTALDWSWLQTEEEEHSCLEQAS

[16] = Volume of distribution in CD1 mouse at 10 mg/kg, iv; format: ADME, organism-based; set-up: dose 10 mg/kg, route intravenous; details: in vivo, read-out: Vss; procedure, shortened: as §1
[17] = biological target: Serine/threonine-protein kinase NIM1 (Homo sapiens, UniProt Q8IY84); assay: Inhibition of NIM1
Chain of Serine/threonine-protein kinase NIM1 (Q8IY84 whole entry): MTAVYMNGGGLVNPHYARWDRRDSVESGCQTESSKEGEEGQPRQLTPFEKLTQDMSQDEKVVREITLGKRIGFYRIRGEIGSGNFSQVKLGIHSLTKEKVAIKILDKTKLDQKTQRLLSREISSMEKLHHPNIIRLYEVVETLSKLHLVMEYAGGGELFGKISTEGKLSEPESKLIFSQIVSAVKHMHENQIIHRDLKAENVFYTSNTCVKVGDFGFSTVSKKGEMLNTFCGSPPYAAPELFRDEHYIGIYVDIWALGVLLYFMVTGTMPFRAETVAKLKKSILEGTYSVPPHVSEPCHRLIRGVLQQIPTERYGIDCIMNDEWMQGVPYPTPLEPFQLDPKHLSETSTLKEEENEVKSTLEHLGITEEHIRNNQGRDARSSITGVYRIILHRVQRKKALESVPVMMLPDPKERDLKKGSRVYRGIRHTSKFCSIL

Compound | EC50 (HCT-116 [1]) [nM] | IC50 (Aurora kinase A) [nM] | IC50 (HCT-116 [2]) [nM] | IC50 (Aurora kinase B) [nM] | other results
CN1CCN(c2ccc(C(=O)Nc3n[nH]c4c3CN(C(=O)Cc3ccccc3)C4)cc2)CC1 | 500 | 130 | 220 | – | –
C[C@H](C(=O)N1Cc2n[nH]c(NC(=O)c3ccc(N4CCN(C)CC4)cc3)c2C1)c1ccccc1 | – | 452 | – | 1210 | –
CN1CCN(c2ccc(C(=O)Nc3n[nH]c4c3CN(C(=O)[C@H](F)c3ccccc3)C4)cc2)CC1 | 110 | 9 | 50 | 300 | –
CN1CCN(c2ccc(C(=O)Nc3n[nH]c4c3CN(C(=O)[C@H](O)c3ccccc3)C4)cc2)CC1 | > 200 | 6 | 97 | 48 | –
C[C@@H](C(=O)N1Cc2[nH]nc(NC(=O)c3ccc(N4CCN(C)CC4)cc3)c2C1)c1ccccc1 | 100 | 24 | 21 | 99 | –
CO[C@@H](C(=O)N1Cc2n[nH]c(NC(=O)c3ccc(N4CCN(C)CC4)cc3)c2C1)c1ccccc1.Cl | – | – | – | – | solubility [3]: > 15 mg/mL
CO[C@@H](C(=O)N1Cc2[nH]nc(NC(=O)c3ccc(N4CCN(C)CC4)cc3)c2C1)c1ccccc1 [DANUSERTIB] | 80 | – | 31 | – | Activity (HCT-116 [4]): Active; TGI (HL-60 [5]): 98%; IC50 (HeLa): 140 nM; IC50 (A2780): 28 nM; Activity (HL-60 [6]): 16%; IC50 (MCF7): 80 nM
CO[C@@H](C(=O)N1Cc2n[nH]c(NC(=O)c3ccc(N4CCN(C)CC4)cc3)c2C1)c1ccccc1 [DANUSERTIB] | – | – | – | – | IC50 [7]: 161 nM; IC50 (Aurora kinase C): 61 nM; AUC [8]: 6.5 µM·h; IC50 [9]: > 10000 nM; half-life [10]: 1.4 h; IC50 [11]: > 10000 nM; Cmax [12]: 9.6 µM; IC50 [13]: > 10000 nM; clearance [14]: 60 mL/min/kg; IC50 [15]: > 10000 nM; Vd [16]: 3.7 L/kg; IC50 [17]: > 10000 nM
